How the values were obtained:
[1] = Retention time of the compound; type: physicochemical
[2] = target: T1, Fatty-acid amide hydrolase 1 (Rattus norvegicus, UniProt P97612); test: Irreversible inhibition of recombinant rat FAAH preincubated for 3 hrs
T1 sequence (P97612 whole entry): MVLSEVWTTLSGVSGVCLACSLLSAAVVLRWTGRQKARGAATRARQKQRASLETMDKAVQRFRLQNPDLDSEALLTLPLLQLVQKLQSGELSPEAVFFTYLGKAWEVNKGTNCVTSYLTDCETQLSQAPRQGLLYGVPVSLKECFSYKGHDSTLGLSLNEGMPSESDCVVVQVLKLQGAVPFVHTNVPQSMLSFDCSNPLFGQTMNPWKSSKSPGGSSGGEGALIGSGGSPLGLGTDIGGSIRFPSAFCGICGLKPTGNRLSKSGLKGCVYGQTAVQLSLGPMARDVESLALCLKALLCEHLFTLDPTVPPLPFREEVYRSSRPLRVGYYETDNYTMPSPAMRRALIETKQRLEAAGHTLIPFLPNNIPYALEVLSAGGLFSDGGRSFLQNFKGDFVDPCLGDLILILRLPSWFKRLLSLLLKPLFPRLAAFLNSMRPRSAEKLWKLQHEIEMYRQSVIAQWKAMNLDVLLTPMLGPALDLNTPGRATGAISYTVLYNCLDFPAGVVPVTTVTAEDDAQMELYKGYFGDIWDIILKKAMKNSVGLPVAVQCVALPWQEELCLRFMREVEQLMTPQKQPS
Method in brief: (§1)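 Recombinant FAAH (rFAAH) was preincubated with the inhibitor for 3 h before activity was measured. Results are reported as an apparent Ki in nM.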

[3] = target: T1, Fatty-acid amide hydrolase 1; test: Inhibition of recombinant rat FAAH preincubated for 3 hrs; method in brief: as §1

Row | SMILES | Retention_time [1] [min] | Ki [2] [nM] | Ki [3] [nM]
1 | O=C(N1CCN(Cc2ccc(Oc3ccccc3)cc2)CC1)n1cccn1 | 3.893 | 9.2 | –
2 | Cc1cnn(C(=O)OCc2ccc(Oc3ccccc3)cc2)c1 | 3.899 | – | –
3 | N#Cc1cnn(C(=O)NCc2ccc(-c3ccccc3)cc2)c1 | 3.897 | – | –
4 | N#Cc1cnn(C(=O)NCc2ccc(Oc3ccccc3)cc2)c1 | 4.022 | – | –
5 | Cc1cnn(C(=O)N2CCN(Cc3ccc(-c4ccccc4)cc3)CC2)c1 | 3.899 | – | 170
6 | N#Cc1cnn(C(=O)Oc2ccc3ccccc3c2)c1 | 3.9 | – | –
7 | O=C(OCc1ccc(OCc2ccccc2)cc1)n1cccn1 | 3.905 | – | –
8 | N#Cc1cnn(C(=O)N2CCN(Cc3ccc(Oc4ccccc4)cc3)CC2)c1 | 3.927 | 0.1 | –
9 | O=C(NCc1ccc(OCc2ccccc2)cc1)n1cccn1 | 3.896 | – | –
10 | CC(C)(C)OC(=O)N1CCN(C(=O)n2cc(C#N)cn2)CC1 | 3.946 | – | 55
11 | N#Cc1cnn(C(=O)Cc2ccc3ccccc3c2)c1 | 3.906 | – | –
12 | N#Cc1cnn(C(=O)NCc2ccc3ccccc3c2)c1 | 4.14 | – | –
13 | CC(C)(C)OC(=O)N1CCCN(C(=O)n2cccn2)CC1 | 3.518 | – | –
14 | O=C(N1CCN(Cc2ccc(-c3ccccc3)cc2)CC1)n1cccn1 | 3.897 | – | 12
15 | N#Cc1cnn(C(=O)N2CCN(Cc3ccc(OCc4ccccc4)cc3)CC2)c1 | 3.787 | – | 0.16
16 | Cc1cnn(C(=O)Oc2ccc3ccccc3c2)c1 | 3.954 | – | –
17 | O=C(N1CCN(Cc2ccc3ccccc3c2)CC1)n1cccn1 | 3.791 | 9.8 | –
18 | CC(C)(C)OC(=O)N1CCCN(C(=O)n2cc(C#N)cn2)CC1 | 3.792 | – | –
19 | Cc1ccc(CNC(=O)n2cc(C#N)cn2)cc1 | 3.97 | – | –
20 | Cc1cnn(C(=O)OCc2ccc3ccccc3c2)c1 | 3.998 | – | –
21 | O=C(NCc1ccc2ccccc2c1)n1cccn1 | 4.106 | – | –

Row | SMILES | Retention_time [1] [min] | Ki [2] [nM] | Ki [3] [nM]
22 | Cc1cnn(C(=O)N2CCN(C(=O)OC(C)(C)C)CC2)c1 | 3.784 | – | 850
23 | N#Cc1cnn(C(=O)OCc2ccc(Oc3ccccc3)cc2)c1 | 3.92 | – | –
24 | Cc1ccc(CNC(=O)n2cccn2)cc1 | 4.104 | – | –
25 | N#Cc1cnn(C(=O)Cc2ccc(-c3ccccc3)cc2)c1 | 3.977 | – | –
26 | O=C(NCc1ccc(Oc2ccccc2)cc1)n1cccn1 | 3.987 | – | –
27 | O=C(N1CCN(Cc2ccc3ccccc3c2)CC1)n1cc(Br)cn1 | 3.989 | 0.47 | –
28 | O=C(Cc1ccc2ccccc2c1)n1cccn1 | 3.788 | – | –
29 | N#Cc1cnn(C(=O)NCc2ccc(OCc3ccccc3)cc2)c1 | 3.877 | – | –
30 | N#Cc1cnn(C(=O)N2CCN(Cc3ccc4ccccc4c3)CC2)c1 | 3.915 | 0.16 | –
31 | O=C(OCc1ccc2ccccc2c1)n1cccn1 | 4.008 | – | –
32 | Cc1cnn(C(=O)N2CCCCC2)c1 | 3.933 | – | > 1000
33 | Cc1ccc(COC(=O)n2cccn2)cc1 | 4.1 | – | –
34 | N#Cc1cnn(C(=O)OCc2ccc3ccccc3c2)c1 | 3.689 | – | –
35 | O=C(OCc1ccc(-c2ccccc2)cc1)n1cccn1 | 3.999 | – | –
36 | N#Cc1cnn(C(=O)N2CCCCC2)c1 | 3.824 | – | 80
37 | N#Cc1cnn(C(=O)Nc2ccc3ccccc3c2)c1 | 3.965 | – | –
38 | N#Cc1cnn(C(=O)N2CCN(Cc3ccc(-c4ccccc4)cc3)CC2)c1 | 3.877 | – | 0.19
39 | Cc1cnn(C(=O)N(C)CCN(C)C(=O)OC(C)(C)C)c1 | 3.969 | – | –
40 | Cc1ccc(COC(=O)n2cc(C)cn2)cc1 | 4.122 | – | –
41 | O=C(N1CCCCC1)n1cccn1 | 3.484 | – | 750
42 | O=C(OCc1ccc(Oc2ccccc2)cc1)n1cccn1 | 3.989 | – | –

Row | SMILES | Retention_time [1] [min] | Ki [2] [nM] | Ki [3] [nM]
43 | O=C(Oc1ccc2ccccc2c1)n1cccn1 | 3.96 | – | –
44 | N#Cc1cnn(C(=O)OCc2ccc(-c3ccccc3)cc2)c1 | 4.103 | – | –
45 | Cc1cnn(C(=O)N2CCN(Cc3ccc(Oc4ccccc4)cc3)CC2)c1 | 3.987 | 210 | –
46 | Cc1cnn(C(=O)N2CCCN(C(=O)OC(C)(C)C)CC2)c1 | 3.959 | – | –
47 | CN(CCN(C)C(=O)n1cc(C#N)cn1)C(=O)OC(C)(C)C | 3.791 | – | –
48 | O=C(Nc1ccc2ccccc2c1)n1cccn1 | 3.895 | – | –
49 | O=C(Cc1ccc(-c2ccccc2)cc1)n1cccn1 | 4.1 | – | –
50 | COC(=O)c1cnn(C(=O)N2CCN(Cc3ccc4ccccc4c3)CC2)c1 | 3.999 | 0.36 | –
51 | Cc1cnn(C(=O)N2CCN(Cc3ccc4ccccc4c3)CC2)c1 | 3.896 | 130 | –
52 | Cc1cnn(C(=O)N2CCN(Cc3ccc(OCc4ccccc4)cc3)CC2)c1 | 3.899 | – | 100
53 | N#Cc1cnn(C(=O)N2CCN(Cc3ccccc3)CC2)c1 | 3.899 | – | 75
54 | N#Cc1cnn(C(=O)OCc2ccc(OCc3ccccc3)cc2)c1 | 3.912 | – | –
55 | O=C(N1CCN(Cc2ccc(OCc3ccccc3)cc2)CC1)n1cccn1 | 3.929 | – | 10
56 | Cc1ccc(COC(=O)n2cc(C#N)cn2)cc1 | 3.988 | – | –
57 | O=C(NCc1ccc(-c2ccccc2)cc1)n1cccn1 | 3.944 | – | –
58 | CC(C)(C)OC(=O)N1CCN(C(=O)n2cccn2)CC1 | 3.92 | – | 340
59 | CN(CCN(C)C(=O)n1cccn1)C(=O)OC(C)(C)C | 3.884 | – | –
60 | O=C(N1CCN(Cc2ccccc2)CC1)n1cccn1 | 3.894 | – | 180
61 | O=C(N1CCN(Cc2ccc3ccccc3c2)CC1)n1cc(I)cn1 | 3.844 | 0.29 | –

Results, then the molecule that gave them:

Row | Retention_time [1] [min] | Ki [2] [nM] | Ki [3] [nM] | SMILES
62 | 3.9 | – | – | Cc1cnn(C(=O)Nc2ccc3ccccc3c2)c1
63 | 4.102 | – | – | Cc1cnn(C(=O)OCc2ccc(-c3ccccc3)cc2)c1
64 | 3.687 | – | – | Cc1cnn(C(=O)CCCCc2ccccc2)c1
65 | 4.243 | – | – | Cc1cnn(C(=O)NCc2ccc3ccccc3c2)c1
66 | 3.779 | – | 710 | O=C(OCCCCc1ccccc1)n1cccn1
67 | 3.669 | – | – | O=C(OCCCc1ccccc1)n1cccn1
68 | 4.2 | – | > 5000 | Cc1cnn(C(=O)CCCCCc2ccccc2)c1
69 | 4.199 | – | > 5000 | O=C(CCCCCc1ccccc1)n1cccn1
70 | 3.467 | – | – | Cc1cnn(C(=O)Cc2ccc(-c3ccccc3)cc2)c1
71 | 4.11 | – | – | Cc1ccc(CNC(=O)n2cc(C)cn2)cc1
72 | 4.104 | – | – | Cc1cnn(C(=O)OCCCCCc2ccccc2)c1
73 | 3.876 | – | – | Cc1cnn(C(=O)NCc2ccc(OCc3ccccc3)cc2)c1
74 | 3.762 | – | 210 | N#Cc1cnn(C(=O)OCCCCc2ccccc2)c1
75 | 3.927 | – | – | N#Cc1cnn(C(=O)OCCCc2ccccc2)c1
76 | 3.977 | – | – | O=C(CCCCc1ccccc1)n1cccn1
77 | 3.998 | – | > 5000 | N#Cc1cnn(C(=O)CCCCCc2ccccc2)c1
78 | 3.702 | – | – | N#Cc1cnn(C(=O)CCCCc2ccccc2)c1
79 | 3.69 | – | – | Cc1cnn(C(=O)OCCCc2ccccc2)c1

Row | Retention_time [1] [min] | Ki [2] [nM] | Ki [3] [nM] | SMILES
80 | 3.992 | – | – | Cc1cnn(C(=O)NCc2ccc(Oc3ccccc3)cc2)c1
81 | 4.178 | – | – | Cc1cnn(C(=O)NCCCCCc2ccccc2)c1
82 | 3.91 | – | – | Cc1cnn(C(=O)OCc2ccc(OCc3ccccc3)cc2)c1
83 | 4.159 | – | – | O=C(OCCCCCc1ccccc1)n1cccn1
84 | 3.713 | – | 550 | Cc1cnn(C(=O)NCCCCc2ccccc2)c1
85 | 4.125 | – | – | N#Cc1cnn(C(=O)NCCCCCc2ccccc2)c1
86 | 3.955 | – | 290 | O=C(NCCCCc1ccccc1)n1cccn1
87 | 3.992 | – | – | Cc1cnn(C(=O)Cc2ccc3ccccc3c2)c1
88 | 3.915 | – | – | N#Cc1cnn(C(=O)NCCCc2ccccc2)c1
89 | 4.274 | – | – | N#Cc1cnn(C(=O)OCCCCCc2ccccc2)c1
90 | 3.616 | – | – | Cc1cnn(C(=O)NCCCc2ccccc2)c1
91 | 3.746 | – | 42 | N#Cc1cnn(C(=O)NCCCCc2ccccc2)c1
92 | 3.989 | – | – | O=C(NCCCc1ccccc1)n1cccn1
93 | 4.011 | – | – | O=C(NCCCCCc1ccccc1)n1cccn1
94 | 3.907 | – | – | Cc1cnn(C(=O)NCc2ccc(-c3ccccc3)cc2)c1
95 | 4.201 | – | 250 | Cc1cnn(C(=O)N2CCN(Cc3ccccc3)CC2)c1
96 | 3.988 | – | > 5000 | Cc1cnn(C(=O)OCCCCc2ccccc2)c1

From ChEMBL document CHEMBL3352336, “Discovery libraries targeting the major enzyme classes: the serine hydrolases” (Bioorg Med Chem Lett, 2014)
